Results published in ChEMBL document CHEMBL1629583, “Establishment of in vitro susceptibility testing methodologies and comparative activities of piperacillin in combination with the penem {beta}-lactamase inhibitor BLI-489” (2009).
Values after ≈ are worked out from the molar mass of the structure shown.

Legend:
Assay type in all cases: functional
Providencia stuartii = assay: Antimicrobial activity against Providencia stuartii clinical isolate after 18 to 22 hrs by broth microdilution method in presence of beta-lactamase inhibitor BLI-489
How it was run: (§1)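 CLSI broth microdilution in Mueller-Hinton II broth. Serial dilutions of piperacillin were tested with BLI-489 held at a constant 4 μg/ml. Inoculum was 10^5 CFU/ml. Plates were incubated 18 to 22 h at 35°C in ambient air. MIC was the lowest concentration giving complete growth inhibition by unaided eye.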

[1] = test system: Stenotrophomonas maltophilia; assay: Antimicrobial activity against Stenotrophomonas maltophilia clinical isolate after 18 to 22 hrs by broth microdilution method in presence of beta-lactamase inhibitor Tazobactam
How it was run: (§2)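 Piperacillin-tazobactam was tested by CLSI broth microdilution in Mueller-Hinton II broth against clinical isolates. Inoculum was 10^5 CFU/ml, with 18 to 22 h incubation at 35°C in ambient air. MIC was read as the lowest concentration completely inhibiting visible growth.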

Burkholderia cepacia = assay: Antimicrobial activity against Burkholderia cepacia clinical isolate after 18 to 22 hrs by broth microdilution method in presence of beta-lactamase inhibitor BLI-489
How it was run: (§3)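 CLSI broth microdilution in Mueller-Hinton II broth. Piperacillin serial dilutions were combined with BLI-489 held constant at 4 μg/ml. Inoculum was 10^5 CFU/ml. Plates were incubated 18 to 22 h at 35°C in ambient air. MIC was the lowest concentration completely inhibiting growth seen by the unaided eye. Piperacillin-tazobactam interpretive criteria were applied.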

Staphylococcus aureus = assay: Antimicrobial activity against methicillin-susceptible Staphylococcus aureus clinical isolate after 18 to 22 hrs by broth microdilution method in presence of beta-lactamase inhibitor BLI-489
How it was run: (§4)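 Piperacillin serially diluted with BLI-489 held at a constant 4 μg/ml, by CLSI broth microdilution in Mueller-Hinton II broth. Inoculum was 10^5 CFU/ml. Plates were incubated 18 to 22 h at 35°C in ambient air. MIC was the lowest concentration completely inhibiting growth seen by the unaided eye.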

Enterococcus avium = assay: Antimicrobial activity against Enterococcus avium clinical isolate after 18 to 22 hrs by broth microdilution method in presence of beta-lactamase inhibitor Tazobactam
How it was run: (§5)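 Piperacillin-tazobactam was tested on recent clinical isolates by CLSI broth microdilution in Mueller-Hinton II broth, with tazobactam at constant 4 μg/ml. Wells held 10^5 CFU/ml and were incubated 18 to 22 h at 35°C in ambient air. MIC was the lowest concentration with no growth visible to the unaided eye.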

Streptococcus agalactiae = assay: Antimicrobial activity against Streptococcus agalactiae clinical isolate after 18 to 22 hrs by broth microdilution method in presence of beta-lactamase inhibitor BLI-489
How it was run: (§6)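 Streptococci were tested by CLSI broth microdilution in Mueller-Hinton II broth plus 5% lysed horse blood. Piperacillin dilutions contained a constant 4 μg/ml BLI-489. Inoculum was 10^5 CFU/ml, incubated 18 to 22 h at 35°C in air. MIC was the lowest concentration with no visible growth.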

Escherichia coli [2] = assay: Antimicrobial activity against class A extended spectrum beta-lactamase- and class D OXA- producing Escherichia coli clinical isolate after 18 to 22 hrs by broth microdilution method in presence of beta-lactamase inhibitor BLI-489; how it was run: as §1
Proteus vulgaris = assay: Antimicrobial activity against Proteus vulgaris clinical isolate after 18 to 22 hrs by broth microdilution method in presence of beta-lactamase inhibitor Tazobactam; how it was run: as §2
Enterococcus faecalis = assay: Antimicrobial activity against vancomycin-resistant Enterococcus faecalis clinical isolate after 18 to 22 hrs by broth microdilution method in presence of beta-lactamase inhibitor BLI-489
How it was run: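 CLSI broth microdilution in Mueller-Hinton II broth. Antibiotic in serial dilution with the β-lactamase inhibitor held at a constant 4 μg/ml. Inoculum 10^5 CFU/ml. Incubated 18 to 22 h at 35°C in ambient air.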

Klebsiella aerogenes = assay: Antimicrobial activity against Enterobacter aerogenes clinical isolate after 18 to 22 hrs by broth microdilution method in presence of beta-lactamase inhibitor BLI-489; how it was run: as §3
Enterococcus hirae = assay: Antimicrobial activity against Enterococcus hirae clinical isolate after 18 to 22 hrs by broth microdilution method in presence of beta-lactamase inhibitor Tazobactam; how it was run: as §2
Citrobacter freundii [3] = assay: Antimicrobial activity against AmpC beta-lactamase-producing Citrobacter freundii clinical isolate after 18 to 22 hrs by broth microdilution method in presence of beta-lactamase inhibitor BLI-489; how it was run: as §3
Pseudomonas aeruginosa = assay: Antimicrobial activity against Pseudomonas aeruginosa clinical isolate after 18 to 22 hrs by broth microdilution method in presence of beta-lactamase inhibitor Tazobactam; how it was run: as §2
Klebsiella pneumoniae = assay: Antimicrobial activity against class A extended spectrum beta-lactamase- producing Klebsiella pneumoniae clinical isolate after 18 to 22 hrs by broth microdilution method in presence of beta-lactamase inhibitor BLI-489; how it was run: as §4
Moraxella catarrhalis = assay: Antimicrobial activity against Moraxella catarrhalis clinical isolate after 18 to 22 hrs by broth microdilution method in presence of beta-lactamase inhibitor Tazobactam; how it was run: as §2
[4] = test system: Staphylococcus haemolyticus; assay: Antimicrobial activity against Staphylococcus haemolyticus clinical isolate after 18 to 22 hrs by broth microdilution method in presence of beta-lactamase inhibitor BLI-489; how it was run: as §1
Escherichia coli [5] = assay: Antimicrobial activity against class A extended spectrum beta-lactamase- producing Escherichia coli clinical isolate after 18 to 22 hrs by broth microdilution method in presence of beta-lactamase inhibitor BLI-489; how it was run: as §4
Bacteroides fragilis = assay: Antimicrobial activity against Bacteroides fragilis clinical isolate after 18 to 22 hrs by broth microdilution method
Citrobacter freundii [6] = assay: Antimicrobial activity against Citrobacter freundii clinical isolate after 18 to 22 hrs by broth microdilution method in presence of beta-lactamase inhibitor Tazobactam; how it was run: as §5
Streptococcus pneumoniae = assay: Antimicrobial activity against penicillin-resistant Streptococcus pneumoniae clinical isolate after 18 to 22 hrs by broth microdilution method in presence of beta-lactamase inhibitor Tazobactam
How it was run: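 CLSI broth microdilution in Mueller-Hinton II broth with 5% lysed horse blood. Antibiotic in serial dilution with the β-lactamase inhibitor held at a constant 4 μg/ml. Inoculum 10^5 CFU/ml. Incubated 18 to 22 h at 35°C in ambient air. MIC is the lowest concentration with no growth visible to the eye.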

Streptococcus pyogenes = assay: Antimicrobial activity against Streptococcus pyogenes clinical isolate after 18 to 22 hrs by broth microdilution method in presence of beta-lactamase inhibitor BLI-489; how it was run: as §6

## CCN1CCN(C(=O)N[C@@H](C(=O)N[C@@H]2C(=O)N3[C@@H]2SC(C)(C)[C@@H]3C(=O)O)c2ccccc2)C(=O)C1=O [PIPERACILLIN]
Providencia stuartii
  MIC50: 1 mg/L
  MIC90: 8 mg/L
[1]
  MIC: > 128 mg/L
  MIC50: > 128 mg/L
  MIC90: > 128 mg/L
Burkholderia cepacia
  MIC50: 1 mg/L
  MIC90: 2 mg/L
Staphylococcus aureus
  MIC50: 0.25 mg/L
  MIC90: 0.5 mg/L
Enterococcus avium
  MIC50: 16 mg/L
  MIC90: 64 mg/L
Streptococcus agalactiae
  MIC50: ≤ 0.004 mg/L
  MIC90: 0.03 mg/L
Escherichia coli [2]
  MIC: 2 mg/L
  MIC50: 2 mg/L
  MIC90: 16 mg/L
Proteus vulgaris
  MIC50: 0.5 mg/L
  MIC90: 2 mg/L
Enterococcus faecalis
  MIC: 2 mg/L
  MIC50: 2 mg/L
  MIC90: 64 mg/L
Klebsiella aerogenes
  MIC50: 2 mg/L
  MIC90: 64 mg/L
Enterococcus hirae
  MIC50: 4 mg/L
  MIC90: 16 mg/L
Citrobacter freundii [3]
  MIC50: 4 mg/L
  MIC90: 64 mg/L
Pseudomonas aeruginosa
  MIC50: 16 mg/L
  MIC90: > 128 mg/L
Klebsiella pneumoniae
  MIC50: 16 mg/L
  MIC90: 32 mg/L
Moraxella catarrhalis
  MIC: ≤ 0.004 mg/L
  MIC50: ≤ 0.004 mg/L
  MIC90: 0.008 mg/L
[4]
  MIC50: 32 mg/L
  MIC90: > 128 mg/L
Escherichia coli [5]
  MIC50: 64 mg/L
  MIC90: 128 mg/L
Bacteroides fragilis
  MIC50: 8 mg/L (≈ 15.5 µM)
  MIC90: > 128 mg/L
Citrobacter freundii [6]
  MIC50: 64 mg/L
  MIC90: 128 mg/L
Streptococcus pneumoniae
  MIC50: 2 mg/L
  MIC90: 4 mg/L
Streptococcus pyogenes
  MIC: ≤ 0.004 mg/L
  MIC50: ≤ 0.004 mg/L
  MIC90: ≤ 0.004 mg/L
